Results: ChEMBL document CHEMBL4513216, “Probing the Open Global Health Chemical Diversity Library for Multistage-Active Starting Points for Next-Generation Antimalarials” (ACS Infect Dis, 2020)

Assay: Toxicity liver stage against HepG2, at 10uM
Type: cell-based
Parameters: test concentration 10 uM, cell line HepG2-A16-CD81EGFP
Settings: human, HepG2-A16-CD81EGFP cells; read-out: INHIBITION
How it was run: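 Uninfected HepG2-A16-CD81EGFP cells, 3 × 10^3 per well, 1536-well, plated on prespotted compound at 10 μM final, parasite-free screening media added to match infected plates; puromycin 10 μM positive, DMSO 0.5% negative; run in parallel with 48 h PbLuc assay at 37 °C, 5% CO2; viability by CellTiter-Glo luminescence, normalized to controls.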

SMILES | cytotoxicity at 10 µM [%]
N#Cc1c(-c2ccccc2)csc1N | 2.42
Cc1cc(CN2CCC(CNS(=O)(=O)c3ccc(C)s3)CC2)c(C)o1 | 3.39
COc1cccc(CN2C[C@H]3CCNCC[C@H]3S2(=O)=O)c1 | -8.81
c1csc(CN2C[C@H]3CCC[C@@]3(COCC3CCOCC3)C2)n1 | -1.99
CC(=O)N1CCC(c2cnc(-c3c(C)n[nH]c3C)cn2)CC1 | -17.1
C[C@H](NC(=O)C1CC1)c1nc2cc(-c3ccc(F)cc3)ncn2n1 | -23
CC(C)(C)C(=O)N1CCCC(c2ncncc2-c2ccncc2)C1 (centres undefined) | 4.03
COCC(=O)N1CCC(c2cc3n(n2)[C@@H](C(F)(F)F)C[C@@H](C)N3)CC1 | -26.5
CCC(=O)N1CCC(Cc2cc(Nc3ncccn3)ncn2)CC1 | -4.05
CN(C(=O)CSc1ncc[nH]1)c1ccccc1 | 11.1
Cc1noc(CCCC(=O)N2CCCCC2CNS(C)(=O)=O)n1 (centres undefined) | -0.88
O=C(CCc1ccncc1)N1CCc2cc(Cl)cc(Cl)c2C1 | -24.3
C[C@@H]1CN(C(=O)[C@H]2CCCO2)C[C@]12CCN(c1ccsc1)C2=O | -77.8
O=C(c1ccncc1)N1CCc2ncnc(C3CCOC3)c2CC1 (centres undefined) | -73.2
O=C(NCCn1cccc1)C(c1cccnc1)N1CCCC1 (centres undefined) | -54.5
O=C(Nc1ccc2scnc2c1)N1CCN([C@H]2CCCC[C@@H]2O)CC1 | -53.6
O=C(C1CCCC1)N1CCC(Nc2ccncn2)CC1 | -57.7
CNc1ccnc(NCCC(=O)Nc2ccccc2OC)n1 | -1.62
CCn1ncnc1CN(CCOC)Cc1ccc(C)cc1 | -40.2
CN1CCN(CCC(F)(F)C(F)F)CC12CCNC(=O)CC2 (centres undefined) | -39.7
CCOCCn1c(=O)n(Cc2ccccc2F)c2cc(C(=O)O)cnc21 | -6.46
CN1CC(c2ccccc2)CC2(CCN(Cc3ncc[nH]3)CC2)C1 (centres undefined) | -1.21

SMILES | cytotoxicity at 10 µM [%]
c1ccc(Oc2ccc(CNCC3CNc4ccnn4C3)cn2)cc1 (centres undefined) | -15.6
Clc1cccc(-c2nc(CNC3CCc4ncnn4C3)co2)c1 (centres undefined) | 2.56
Cc1nnc2n1CCN(C(=O)c1cc(C)n(-c3cccnc3)c1C)C2 | -6.63
Cc1ccc(NC2CCN(C(=O)Cc3cccs3)CC2)nn1 | -6.8
Cc1noc(CN(Cc2cccs2)C2CCS(=O)(=O)C2)n1 (centres undefined) | -3.21
Cc1nn(C)c(N(C)C)c1CNCCC(=O)NC1CCCCC1 | -13.4
O=C(c1ccccc1OC1CCCC1)N1CCCC(n2cncn2)C1 (centres undefined) | -0.0581
Cc1noc(C)c1CNC(=O)c1ccc(NC2CC2)nc1 | -3.91
CC(C)OCCC(=O)N(C)CCCc1cc(-c2ccccc2)no1 | -15.3
CC(=O)N(Cc1ncc(C(C)C)o1)C1CCN(CCn2cccn2)C1 (centres undefined) | -4.89
Cc1ccccc1CNC(=O)CN1CCN(Cc2nccn2C)CC1 | -5.75
Cc1nc2c(c(NC(C)C)n1)CCN(Cc1cccnc1)CC2 | 6.4
O=C(c1ccccc1-c1ccccc1)N1C[C@@H]2CNC[C@]2(C(=O)O)C1 | -0.265
Cc1cccc(CN2CCc3[nH]nc(C(=O)N4CCNC(=O)C4)c3C2)n1 | 18.2
CC[C@@H]1N(CC2CCOCC2)CCC[C@]12CCC(=O)N2 | 18.1
Cc1ccc(C(=O)N2CCC3(CC2)CN(c2ccccn2)CCO3)cc1 | -75.4
O=C(NC1CC2(CCN(CCO)CC2)c2ccccc21)c1ccncc1 (centres undefined) | -9.54
Cn1cc(CN2CCCC3(CCN(C(=O)c4cnccn4)C3)C2)cn1 (centres undefined) | -69.6
CN(C)CCN1C(=O)CC[C@@H]2[C@H]1CCN2Cc1cccc(C#N)c1 | -89.1
c1ccc(O[C@H]2CO[C@@]3(CCCN(Cc4nccs4)C3)C2)nc1 | -71.3
Cc1nc(C2(O)CCCNCC2)sc1CCOc1ccccc1 (centres undefined) | -28.5
O=C(c1ccccc1)N1C[C@@H]2CCCO[C@@H]2[C@H](N2CCOCC2)C1 | -8.81
